≈ marks a conversion by molar mass, not a printed value.
Columns and labels:
[1] = Chromatographic hydrophobicity index, log D of the compound in phosphate buffer at pH 7.4 by UV-HPLC analysis; type: physicochemical
[2] = Kinetic aqueous solubility of compound in phosphate buffer at pH 7.4 incubated for 1 hrs by CLND assay; type: physicochemical; settings: read-out: Kinetic_solubility
[3] = Cytotoxicity against human HepG2 cells assessed as cell growth inhibition incubated for 48 hrs by CellTiter-Glo reagent based analysis; type: toxicity
Summary of the method: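 HepG2 cells kept in Eagle's MEM with 10% heat-inactivated FBS, 1% NEAA and penicillin/streptomycin, seeded at ~3000 cells/well onto pre-dispensed compound. Incubation was 48 h at 37 °C, 5% CO2. Plates were equilibrated to room temperature, CellTiter-Glo was added, and ATP luminescence was read after 10 min as the viability read-out.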

[4] = Artificial membrane permeability of the compound incubated for 3 hrs by HPLC analysis; type: ADME; settings: PAMPA, read-out: permeability
[5] = system: Mycobacterium tuberculosis; experiment: Antimycobacterial activity against Mycobacterium tuberculosis H37Rv ATCC 25618 assessed as inhibition of microbial growth incubated for 6 days by resazurin based assay; type: functional; settings: H37Rv ATCC 25618, 144 h, time 6 day
Summary of the method: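 Ten two-fold dilutions made in neat DMSO, tested in Middlebrook 7H9 with the H37Rv inoculum. Controls: isoniazid from 4 μg/ml as positive control; rifampicin 1 μM as no-growth control. Plates sat sealed at 37 °C without shaking for 6 days.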

SMILES	chromatographic logD [1]	solubility kinetic at 1 h [2]	IC50 at 48 h [3]	Papp at 3 h [4]	MIC [5]
COc1ccc2nc(C)cc(OCC(=O)Nc3nccs3)c2c1	3.2	54 µM (≈ 17.8 µg/mL)	> 100 µM	112 ×10⁻⁶ cm/s	> 250 µM
COc1ccc2nc(C)cc(NCC(=O)Nc3cc(C)cc(C)c3)c2c1	3.59	204 µM (≈ 71.3 µg/mL)	6.31 µM	31 ×10⁻⁶ cm/s	47 µM
COc1ccc2nc(C)cc(OCC(=O)Nc3ccc(Cl)c(OC)c3)c2c1	5.09	13 µM (≈ 5.03 µg/mL)	> 100 µM	57 ×10⁻⁶ cm/s	> 125 µM
COc1ccc2nc(C)cc(OC(C(=O)Nc3cc(C)cc(C)c3)c3ccccc3)c2c1 (stereo not drawn)	7.13	2 µM (≈ 0.853 µg/mL)	> 100 µM	< 3 ×10⁻⁶ cm/s	> 125 µM
COc1ccc2nc(C)cc(OCC(=O)Nc3cc(OC)c(OC)c(OC)c3)c2c1	3.95	34 µM (≈ 14 µg/mL)	> 100 µM	62 ×10⁻⁶ cm/s	62 µM
Cc1cc(C)cc(NC(=O)COc2cc(C(F)(F)F)nc3cc4c(cc23)OCO4)c1	6.73	< 1 µM	> 100 µM	< 3 ×10⁻⁶ cm/s	> 250 µM
COc1ccc2nc(C)cc(OCC(=O)Nc3ccc(Cl)c(C(F)(F)F)c3)c2c1	6.22	17 µM (≈ 7.22 µg/mL)	79.4 µM	–	47 µM
CCOc1ccc2nc(C(F)(F)F)cc(OCC(=O)Nc3cc(C)cc(C)c3)c2c1	7.55	< 1 µM	> 100 µM	< 0.3 ×10⁻⁶ cm/s	> 250 µM
CCC(Oc1cc(C)nc2ccc(OC)cc12)C(=O)Nc1cc(C)cc(C)c1 (stereo not drawn)	6.28	123 µM (≈ 46.6 µg/mL)	79.4 µM	39 ×10⁻⁶ cm/s	> 250 µM
COc1ccc2nc(C)cc(OCC(=O)Nc3nc(C)c(C)s3)c2c1	4.24	31.5 µM (≈ 11.3 µg/mL)	> 100 µM	44 ×10⁻⁶ cm/s	62 µM
COc1ccc2nc(C)cc(OCC(=O)Nc3ccccc3)c2c1	4.28	63 µM (≈ 20.3 µg/mL)	39.8 µM	37 ×10⁻⁶ cm/s	2 µM
COc1ccc2nc(C)cc(OCC(=O)Nc3ccc(S(=O)(=O)Nc4cc(C)on4)cc3)c2c1	2.2	≥ 381 µM	> 100 µM	1.5 ×10⁻⁶ cm/s	125 µM
COc1ccc2c(OCC(=O)Nc3cc(C)cc(C)c3)cc(C)nc2c1	5.59	–	50.1 µM	–	> 250 µM
COc1ccc2nc(C)cc(OCC(=O)Nc3cc(C)nc(C)n3)c2c1	3.24	5 µM (≈ 1.76 µg/mL)	> 100 µM	1.2 ×10⁻⁶ cm/s	> 250 µM
Cc1cc(C)cc(NC(=O)COc2cc(C)nc3ccc(C(F)(F)F)cc23)c1	6.67	10 µM (≈ 3.88 µg/mL)	> 100 µM	< 3 ×10⁻⁶ cm/s	> 250 µM
COc1ccc2nc(C)cc(OCC(=O)NC3CONC3=O)c2c1 (stereo not drawn)	0.79	≥ 166 µM	> 100 µM	< 1 ×10⁻⁶ cm/s	> 125 µM
COc1ccc2nc(C)cc(OC3CCN(c4ccccc4)C3=O)c2c1 (stereo not drawn)	4.99	215 µM (≈ 74.9 µg/mL)	100 µM	55 ×10⁻⁶ cm/s	125 µM
Cc1cc(C)cc(NC(=O)COc2cc(C)nc3ccc(Cl)cc23)c1	6.38	8 µM (≈ 2.84 µg/mL)	> 100 µM	–	40 µM
COc1ccc2nc(C)cc(OCc3nc4ccccc4[nH]3)c2c1	3.59	13 µM (≈ 4.15 µg/mL)	> 100 µM	–	16 µM
Cc1cc(C)cc(NC(=O)COc2cc(C)nc3ccc(OCc4ccccc4)cc23)c1	7.03	< 1 µM	> 100 µM	< 1 ×10⁻⁶ cm/s	> 250 µM
COc1ccc2nc(C)c3nc(C(=S)Nc4cc(C)cc(C)c4)sc3c2c1	–	35 µM (≈ 13.8 µg/mL)	> 100 µM	< 3 ×10⁻⁶ cm/s	> 125 µM
COc1ccc2nc(C)cc(OCC(=O)Nc3cc(OC)c(Cl)cc3OC)c2c1	5.8	3 µM (≈ 1.25 µg/mL)	> 100 µM	–	> 125 µM
COc1ccc2nc(C)cc(OC(C)C(=O)Nc3cc(C)cc(C)c3)c2c1 (stereo not drawn)	5.76	61 µM (≈ 22.2 µg/mL)	39.8 µM	32 ×10⁻⁶ cm/s	125 µM
